A short description of series [1]: Cmax in mouse plasma implanted with mouse 4T1 cells at 5.7 mg/kg,iv measured upto 72 hrs. It is filed as ADME, organism-based. The arrangement: dose 5.7 mg/kg, time < 72 hrs, route iv.
Series [2] in a line: Drug concentration in plasma of Beagle dog at 1.14 mg/kg,iv measured upto 24 hrs. It is filed as ADME, organism-based, Canis lupus familiaris. The conditions noted are these: in vivo. The essentials:
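Taxane given as a single intravenous dose: 2.28 mg/kg to rats by injection and 1.14 mg/kg to Beagle dogs by infusion. Plasma concentrations were then measured.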

Series [3] concerns 4T1. Nature of the series: Antitumor activity against mouse 4T1 cells xenografted with BALB/c mouse assessed as decrease in tumor volume at 5.7 mg/kg,iv administrated once per week for 4 weeks. It is filed as functional, organism-based. The method in brief: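 4T1 cells injected into mammary fat pads of BALB/c mice. Dosing iv once per week for 4 weeks, saline vehicle; single-agent arms were given alone or with the peptide component (5b or 6). Endpoints were body weight, tumour volume, tumour weight, lung metastatic nodule count and lung metastasis score. Mean ± SEM, n = 10; ANOVA and Student's t test.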

For series [4], the system named is 4T1. Nature of the series: Antitumor activity against mouse 4T1 cells implanted in BALB/c mouse assessed as decrease in lung MMP2 expression level at 5.7 mg/kg,iv administrated once per week for 4 weeks by western blot assay. It is filed as functional, organism-based. The method in brief:
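4T1 cells injected into mammary fat pads of BALB/c mice. Saline vehicle or test article given iv once weekly for 4 weeks. Spleen, lung and tumor lysates immunoblotted for MMP2/MMP9 with β-actin as loading control. Bands averaged over five mice per group, representative of two independent experiments.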
(In western blotting, separated proteins are transferred to a membrane and probed.)

The nature of series [5]: Plasma protein binding in dog plasma incubated for 4 hrs. It counts as ADME, cell-free, Canis lupus familiaris. The following applies: read-out: PPB (converted).
Series [6] can be described thus: Drug excretion in rat feces at 4 mg/kg,iv measured upto 72 hrs. It is filed as ADME, organism-based. The following applies: faeces, read-out: Drug excretion.
Series [7] can be described thus: Prodrug conversion in mouse tumor implanted with mouse 4T1 cells assessed as AUC (0-t) of docetaxel at 4 mg/kg,iv measured upto 72 hrs. The following applies: in vivo. The arrangement: time < 72 hrs, dose 4 mg/kg, route iv. It counts as ADME, organism-based, Neoplasm.
Series [8] in a line: Prodrug conversion in mouse plasma implanted with mouse 4T1 cells assessed as Cmax of docetaxel at 4 mg/kg,iv measured upto 72 hrs. The following applies: in vivo. The arrangement: dose 4 mg/kg, time < 72 hrs, route iv. It counts as ADME, organism-based.
The nature of series [9]: Volume of distribution at steady state in male rat at 8 mg/kg,iv measured upto 24 hrs. The following applies: in vivo, read-out: Vdss. It counts as ADME, organism-based.
Series [10] is described as follows: Clearance in male rat at 4 mg/kg,iv measured upto 24 hrs. It counts as ADME, organism-based. The following applies: in vivo. The essentials: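 Rats were given a single iv injection at 2, 4 or 8 mg/kg. Plasma parent drug and released docetaxel were followed over time. Cmax, Tmax, AUC, MRT, t1/2, CL and Vss were reported for males, females and all animals combined.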

Series [11] in a line: Half life in male Beagle dog at 2 mg/kg,iv measured upto 24 hrs. It is filed as ADME, organism-based, Canis lupus familiaris. The conditions noted are these: in vivo.
Series [12] in a line: MRT (0 to infinity) in female Beagle dog at 2 mg/kg,iv measured upto 24 hrs. It counts as ADME, organism-based, Canis lupus familiaris. The following applies: in vivo.
Series [13] in a line: MRT (0 to infinity) in female rat at 8 mg/kg,iv measured upto 24 hrs. It counts as ADME, organism-based. The following applies: in vivo.
A short description of series [14]: AUC (0-infinity) in male Beagle dog at 1 mg/kg,iv measured upto 24 hrs. It counts as ADME, organism-based, Canis lupus familiaris. The arrangement: dose 1 mg/kg, time < 24 hrs, route iv. The conditions noted are these: in vivo. The method in brief:
(§1)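 Single iv dose: rats 2, 4 or 8 mg/kg by intravenous injection; Beagle dogs 1, 2 or 4 mg/kg by intravenous infusion. Plasma concentration–time data were analysed by sex and pooled. Reported parameters: Cmax, Tmax, AUC0−t, AUC0−∞, MRT0−∞, t1/2, CL, Vss, given as mean ± SD.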

Series [15] is described as follows: AUC (0-infinity) in male rat at 4 mg/kg,iv measured upto 24 hrs. It is filed as ADME, organism-based. Set-up: time < 24 hrs, dose 4 mg/kg, route iv. The following applies: in vivo. The method in brief: as §1
Series [16] is described as follows: AUC (0-t) in male Beagle dog at 1 mg/kg,iv measured upto 24 hrs. The following applies: in vivo. Set-up: dose 1 mg/kg, time < 24 hrs, route iv. It counts as ADME, organism-based, Canis lupus familiaris. The method in brief: as §1
Series [17] is described as follows: Tmax in male rat at 2 mg/kg,iv measured upto 24 hrs. It is filed as ADME, organism-based. The following applies: in vivo.
Series [18] can be described thus: Tmax in female rat at 2 mg/kg,iv measured upto 24 hrs. It is filed as ADME, organism-based. The following applies: in vivo.
The nature of series [19]: Tmax in Beagle dog at 4 mg/kg,iv measured upto 24 hrs. It is filed as ADME, organism-based, Canis lupus familiaris. The conditions noted are these: in vivo.
The nature of series [20]: Cmax in female Beagle dog at 4 mg/kg,iv measured upto 24 hrs. It counts as ADME, organism-based, Canis lupus familiaris. Set-up: time < 24 hrs, dose 4 mg/kg, route iv. The conditions noted are these: in vivo. The essentials:
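Beagle dogs were given a single iv infusion at 1, 2 or 4 mg/kg. Plasma parent drug and released docetaxel were followed over time. Cmax, Tmax, AUC, MRT, t1/2, CL and Vss were reported by sex and for all dogs combined.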

For series [21], the system named is 4T1. Briefly: Antitumor activity against mouse 4T1 cells xenografted with BALB/c mouse assessed as decrease in lung metastasis at 10 mg/kg,iv administrated once per week for 4 weeks. It is filed as functional, organism-based. The essentials: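 4T1 cells injected into the mammary fat pad of BALB/c mice; iv saline vehicle or 5, 10 or 20 mg/kg once weekly for 4 weeks; body weight, tumour volume, tumour weight, lung metastatic nodule count and metastasis score recorded; n = 10, mean ± SEM, ANOVA and Student's t test.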

Series [22] is described as follows: Toxicity in BALB/c mouse xenografted with human MDA-MB-231 cells assessed as side effects at 10 mg/kg,iv administrated once per week for 3 weeks. The following applies: in vivo, 504 h. It counts as organism-based.
Series [23] in a line: Drug metabolism in mouse hepatocytes assessed as MDA-205 metabolite formation at 20 uM incubated for 180 mins. It is filed as ADME, cell-based, Hepatocyte. The following applies: 3 h.
Series [24] in a line: Drug metabolism in dog hepatocytes assessed as MDA-205 metabolite formation at 20 uM incubated for 180 mins. It counts as ADME, cell-based, Canis lupus familiaris, Hepatocyte. The conditions noted are these: 3 h.
The nature of series [25]: Stability in human hepatocyte assessed as compound remaining at 3 uM incubated upto 120 mins. It is filed as ADME, cell-based. The conditions noted are these: hepatocytes, 2 h.
Series [26] can be described thus: Stability in rat plasma assessed as compound remaining at 1 uM incubated for 6 hrs. It is filed as ADME, cell-free.
Series [27] in a line: Stability in human plasma assessed as compound remaining at 40 uM incubated for 6 hrs. It counts as ADME, cell-free.
The next series has as its system MDA-MB-468. Briefly: Antiproliferative activity against human MDA-MB-468 cells assessed inhibition of cell growth incubated for 72 hrs by SRB assay. It is filed as functional, cell-based. The conditions noted are these: MDA-MB-468, 72 h. On the technique in general: The SRB assay estimates cell density from bound dye.
Series [28] can be described thus: Acute toxicity in Beagle dog assessed as lethal dose at iv administration. It is filed as organism-based, Canis lupus familiaris. The conditions noted are these: in vivo. The essentials:
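Acute toxicity after a single intravenous administration. […] In dogs, an approximate lethal dose range was determined.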

Series [29] can be described thus: Toxicity in Beagle dog assessed as maximal non-toxic dose at iv administration. It counts as organism-based, Canis lupus familiaris. The conditions noted are these: in vivo, read-out: MNTD.
Series [30] deals with 4T1. Nature of the series: Antitumor activity against mouse 4T1 cells implanted in BALB/c mouse assessed as increase in lung NOD1 expression level at 5 to 20 mg/kg,iv administrated once per week for 4 weeks by western blot assay. It counts as functional, organism-based. The conditions noted are these: dose 5-20 mg/kg. The method in brief:
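4T1 fat-pad model in BALB/c mice, iv once weekly for 4 weeks; MMP9, MMP2 and NOD1 in spleen, lung and tumour by western blot, β-actin loading control; bands averaged over five mice per group, representative of two independent experiments.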

Series [31] has as its system 4T1. Briefly: Antitumor activity against mouse 4T1 cells implanted in BALB/c mouse assessed as decrease in MMP9 mRNA expression in lung at 20 mg/kg,iv administrated qd for 2 days by qRT-PCR analysis. It counts as functional, organism-based. The following applies: time 2.0 day. The method in brief:
(§2)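 Day 19 after 4T1 implantation, mice randomised into five groups; iv vehicle or 20 mg/kg plus ip C12-iE-DAP (50 μg/mouse) and MDP (100 μg/mouse) once daily for 2 days; killed after 48 h; lung mRNA for MMP8, MMP9, PROK2, S100A8, S100A9 and IL-1β by qPCR; mean ± SEM.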

Series [32] deals with 4T1. Briefly: Antitumor activity against mouse 4T1 cells implanted in BALB/c mouse assessed as decrease in S100A9 mRNA expression in lung at 20 mg/kg,iv administrated qd for 2 days by qRT-PCR analysis. It counts as functional, organism-based. The conditions noted are these: time 2.0 day. The essentials:
as §2
(Quantitative PCR measures a nucleic acid by following its amplification.)

The source made the active and inactive calls. The rule behind the calls is not given here.

One may read the Cmax as the highest concentration seen after dosing. In general, clearance refers to the volume of plasma or blood freed of the substance per unit of time. Broadly, the half-life is the time in which the quantity being followed falls by half. A lower half-life goes with rapid decline. What is called MRT inf is the average time that molecules of a dose stay in the body. Usually AUC(0-inf) stands for total exposure, with the tail of the curve extrapolated. As usually defined, the AUC(0-t) is the area under the concentration-time curve up to a stated or last time point. A higher AUC(0-t) goes with more exposure. In general, Tmax refers to the time at which the peak concentration occurs. The term IC50 denotes the midpoint of a concentration-inhibition curve. A high value points to a need for much substance.

On to `CC(=O)O[C@@]12CO[C@@H]1C[C@H](O)[C@@]1(C)C(=O)[C@H](O)C3=C(C)[C@@H](OC(=O)[C@H](O)[C@@H](NC(=O)OC(C)(C)C)c4ccccc4)C[C@@](O)([C@@H](OC(=O)c4ccccc4)[C@H]21)C3(C)C` [DOCETAXEL ANHYDROUS], for which the Cmax in series [1] was 8.09 µM. Further, the Drug uptake in series [2] was found to be 0.8%. Further, the result with 4T1 [3] was Active. In the series on 4T1 [4], the outcome was inactive.
For the compound `CC(=O)O[C@@]12CO[C@@H]1C[C@H](O)[C@@]1(C)C(=O)[C@H](O)C3=C(C)[C@@H](OC(=O)[C@H](OC(=O)CCC(=O)NCCCC[C@H](NC(=O)CC[C@@H](NC(=O)[C@H](C)NC(=O)/C=C/c4ccc(F)cc4Cl)C(N)=O)C(=O)O)[C@@H](NC(=O)OC(C)(C)C)c4ccccc4)C[C@@](O)([C@@H](OC(=O)c4ccccc4)[C@H]21)C3(C)C`, the fraction unbound at 4 h in series [5] was 0.003. In addition, in series [6], the dose excreted at 72 h came out at 69.9%. The AUCt in series [7] came to 81 µM·h. Also, the Cmax in series [8] was 43.3 µM; in series [20], 30800 ng/mL. In series [9], the Vd turned out to be 0.096 L/kg. In series [10], this compound showed a clearance of 3.28 mL/min/kg. In series [11], the half-life was 30.2 min. In addition, the MRT inf in series [12] came out at 15.2 min; in [13], 28.2 min. The results for the total exposure AUC(0-inf) in [14] and in series [15] were 1630 ng·h/mL and 20800 ng·h/mL, respectively. The exposure AUC(0-t) at 24 h in series [16] worked out at 1590 ng·h/mL. The Tmax in [17] was determined as 4.98 min; in series [18], 4.98 min; in series [19], 30 min. In addition, the outcome in the series on 4T1 [21], in the series with 4T1 [30], in the series with 4T1 [31] and in the series with 4T1 [32] was Active. Further, the Activity entry in series [22] is “Non-Toxic”. Also, the Drug metabolism result in series [23] and in series [24] was “Metabolite_Detected” each time. The Stability entry in [25], in series [26] and in series [27] was “Stable” throughout. The same compound came in with an IC50 with MDA-MB-468 of 16.3 nM. Moreover, the LD in series [28] amounted to 33 mg/kg. The NOAEL in series [29] is 6 mg/kg.

The record behind these values is ChEMBL document CHEMBL5252546, “Salutaxel, a Conjugate of Docetaxel and a Muramyl Dipeptide (MDP) Analogue, Acts as Multifunctional Prodrug That Inhibits Tumor Growth and Metastasis” (J Med Chem, 2018).
